pIC50: −log10 of the molar value. Calls of active or inactive are those of the source. The calls are words filed in the database; no cut-off is given here.

Experiment [1] deals with T1, Serine/threonine-protein kinase haspin (Homo sapiens) (UniProt Q8TF76).
T1 sequence (whole entry): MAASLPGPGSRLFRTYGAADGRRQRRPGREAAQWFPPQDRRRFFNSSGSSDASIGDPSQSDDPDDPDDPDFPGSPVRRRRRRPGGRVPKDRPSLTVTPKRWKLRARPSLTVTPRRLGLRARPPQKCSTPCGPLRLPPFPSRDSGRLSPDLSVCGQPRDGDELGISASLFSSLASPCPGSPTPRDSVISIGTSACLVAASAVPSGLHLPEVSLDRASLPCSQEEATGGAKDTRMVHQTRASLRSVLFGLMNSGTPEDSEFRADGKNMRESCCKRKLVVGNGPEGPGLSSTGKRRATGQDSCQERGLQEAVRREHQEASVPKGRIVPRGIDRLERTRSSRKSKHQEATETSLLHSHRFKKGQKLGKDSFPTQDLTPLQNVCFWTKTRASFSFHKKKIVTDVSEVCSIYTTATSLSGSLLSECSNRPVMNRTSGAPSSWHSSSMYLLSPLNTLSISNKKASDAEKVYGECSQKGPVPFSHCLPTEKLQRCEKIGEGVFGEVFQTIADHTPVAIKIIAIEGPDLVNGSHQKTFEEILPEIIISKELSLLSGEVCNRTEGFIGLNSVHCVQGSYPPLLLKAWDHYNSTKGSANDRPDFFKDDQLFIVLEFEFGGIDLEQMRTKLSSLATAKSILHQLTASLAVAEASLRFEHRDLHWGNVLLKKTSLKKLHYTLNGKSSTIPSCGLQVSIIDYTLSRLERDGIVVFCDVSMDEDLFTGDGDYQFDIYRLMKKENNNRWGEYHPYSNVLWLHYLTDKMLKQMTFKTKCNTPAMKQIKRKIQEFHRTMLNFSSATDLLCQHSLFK
Put plainly: Inhibition of haspin (unknown origin) at 50 nM by ADP Glo kinase assay relative to control. The method in brief:
(§1)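 In-house ADP-Glo assay: 9 ng/µL kinase, 10 µM ATP, 20 µM peptide substrate, 50 nM inhibitor in 25 mM MOPS pH 7.2, 12.5 mM β-glycerophosphate, 25 mM MgCl2, 2 mM EDTA, 0.2 mM DTT, 40 µg/mL BSA. Incubated 3 h, quenched with GLO reagent 40 min, detection reagent 1 h, luminescence read. Percent inhibition, mean of triplicates.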
Background: In ADP-Glo the light output rises with the ADP produced.

Experiment [2] relates to MOLM-14. The experiment is described as follows: Anticancer activity against human MOLM-14 cells assessed as cell growth inhibition at 50 nM incubated for 72 hrs by CellTiter-Blue Cell Viability Assay relative to control. It is filed as functional. The essentials: (§2)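 Cells plated at 5000/well in RPMI with 10% FBS and penicillin-streptomycin, incubated 24 h at 37 °C, 5% CO2, then exposed to 50 nM compound for 72 h. Viability read by CellTiter-Blue, absorbance at 570 nm 3 h after addition; vehicle and cell-free controls included. Percent growth inhibition given as mean of triplicates.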
A general note: Alamar Blue is a resazurin reagent that responds to reducing activity.

For experiment [3], the target named is Receptor-type tyrosine-protein kinase FLT3 (Homo sapiens) (UniProt P36888). Put plainly: Inhibition of FLT3 (unknown origin) at 50 nM by ADP Glo kinase assay relative to control. The method in brief: as §1
In experiment [4] the test system is MV4-11. The experiment is described as follows: Anticancer activity against human MV4-11 cells assessed as cell growth inhibition at 50 nM incubated for 72 hrs by CellTiter-Blue Cell Viability Assay relative to control. It is filed as functional. The method in brief: as §2
The target in experiment [5] is T1, Serine/threonine-protein kinase haspin (Homo sapiens). Put plainly: Inhibition of haspin in human MOLM-14 cells assessed as reduction in histone H3 phosphorylation at Thr3 at 20 nM incubated for 24 hrs by immunoblotting analysis.
Experiment [6] deals with MOLM-14. The experiment is described as follows: Anticancer activity against human MOLM-14 cells assessed as reduction in cell proliferation incubated for 72 hrs CellTiter-Blue Cell Viability Assay. It is filed as functional. The method in brief:
(§3)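 Cells grown in RPMI + 10% FBS + penicillin-streptomycin, seeded 5000 per well, left 24 h at 37 °C, 5% CO2, then given graded compound concentrations for 72 h. CellTiter-Blue viability read as absorbance at 570 nm after 3 h; vehicle and cell-free controls. Nonlinear regression gave GI50; points are means of triplicates, confirmed by two scientists on separate days.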

Experiment [7] concerns the target Receptor-type tyrosine-protein kinase FLT3 (Homo sapiens, UniProt P36888, D835Y). Put plainly: Inhibition of FLT3 D835Y mutant (unknown origin).
In experiment [8] the test system is DNA. The experiment is described as follows: Binding affinity to DNA (unknown origin) assessed as DNA intercalation. It is filed as nucleic-acid assay. To be noted: Homo sapiens.
In experiment [9] the test system is MOLM-14. The experiment is described as follows: Anticancer activity against human MOLM-14 cells expressing FLT3 D835Y mutant assessed as reduction in cell proliferation incubated for 72 hrs CellTiter-Blue Cell Viability Assay. It is filed as functional. The essentials: as §3
Experiment [10] deals with Receptor-type tyrosine-protein kinase FLT3 (Homo sapiens) (UniProt P36888). The experiment is described as follows: Inhibition of FLT3 in human MOLM-14 cells assessed as reduction in phosphorylation of FLT3 at 5 to 100 nM incubated for 2 hrs by immunoblotting. It is filed as cell-based. As to conditions: dose 5-100 nM. The method in brief: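 MOLM-14 cells exposed to compound at 5, 20 or 100 nM for 2 h, lysed, protein normalized to BSA standard; SDS-PAGE, nitrocellulose transfer, overnight primary antibody, 2 h peroxidase secondary, chemiluminescent detection by CCD. Phospho-FLT3 bands normalized to actin; means of triplicates, SD.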
Background: In western blotting, separated proteins are transferred to a membrane and probed.

Experiment [11] deals with Receptor-type tyrosine-protein kinase FLT3 (Homo sapiens, UniProt P36888, ITD). The experiment is described as follows: Inhibition of FLT3 ITD mutant (unknown origin).
Experiment [12] has as its system MOLM-14. The experiment is described as follows: Anticancer activity against human MOLM-14 cells expressing FLT3 F691L mutant assessed as reduction in cell proliferation incubated for 72 hrs CellTiter-Blue Cell Viability Assay. It is filed as functional. The essentials: as §3
Experiment [13] deals with MV4-11. The experiment is described as follows: Anticancer activity against human MV4-11 cells assessed as reduction in cell proliferation incubated for 72 hrs CellTiter-Blue Cell Viability Assay. It is filed as functional. The method in brief: as §3

Usually inhibition stands for the share of the control response that was lost under treatment. Turning to `O=C(NCc1cc[nH]c1)c1ccc(-c2nc3ccc4[nH]ncc4c3c3c2CCCC3)cc1`, the inhibition in experiment [1] amounted to 41%; in experiment [3], 46%. The values for the Activity in experiment [2] and in experiment [4] were 39% and 28%, respectively.
Consider `O=C(NCc1c[nH]cn1)c1ccc(-c2nc3ccc4[nH]ncc4c3c3c2CCCC3)cc1`, for which the inhibition stood at 54% in [1] and 49% in experiment [3]. Moreover, the Activity in experiment [2] is 67%; in [4], 62%.
With `O=C(NCc1nccs1)c1ccc(-c2nc3ccc4[nH]ncc4c3c3c2CCCC3)cc1`, the inhibition in [1] amounted to 68%; in experiment [3] it was 53%. For the same compound, the Activity in experiment [2] is given as 55%; in [4] it was 60%.
`O=C(NCCn1ccnc1)c1ccc(-c2nc3ccc4[nH]ncc4c3c3c2CCCC3)cc1`: the inhibition was found to be 33% in [1] and 31% in [3]. Also, the Activity in experiment [2] amounted to 42%; in experiment [4] it was 35%.
The like results for `O=C(NCc1ncc[nH]1)c1ccc(-c2nc3ccc4[nH]ncc4c3c3c2CCCC3)cc1` were, in that order, 77%, 76%, 84% and 80%.
`O=C(NCc1ncc[nH]1)c1ccc(-c2nc3ccc4[nH]ncc4c3c3c2CCCC3)c(F)c1`: the inhibition in experiment [1] is 53%; in experiment [3], 88%. In addition, the Activity in experiment [2] came to 87%; in experiment [4], 79%.
On to `CCc1nc(C(N)=O)c(Nc2ccc(N3CCC(N4CCN(C)CC4)CC3)c(OC)c2)nc1NC1CCOCC1` [GILTERITINIB], for which the results for the inhibition in experiment [1] and in [3] were 11% and 93%, respectively. The Activity turned out to be 87% in experiment [2] and 91% in experiment [4]. Also, the inhibition result in experiment [5] was “inactive”.
What is called GI50 is the concentration giving 50% growth inhibition. As usually defined, the pIC50 is −log10 of the IC50, conventionally taken in molar units. High values mean a low IC50, low ones a high IC50. As to `Cc1c[nH]c(CNC(=O)c2ccc(-c3nc4ccc5[nH]ncc5c4c4c3CCCC4)cc2)n1`, the results for the inhibition in experiment [1] and in experiment [3] were 97% and 94%, respectively. The Activity in experiment [2] is 96%; in [4], 94%. Besides, the GI50 in [6] was 22.4 nM; in experiment [9], 4.3 nM; in experiment [12], 2.2 nM; in experiment [13] it was 8.9 nM. For the same compound, the pIC50 in experiment [7] was 10.62; in experiment [11], 9.92. The outcome in experiment [8] was inactive. For the same compound, the result in [10] was Active. The inhibition result in experiment [5] was “Active”.
For `O=C(NCc1nnn[nH]1)c1ccc(-c2nc3ccc4[nH]ncc4c3c3c2CCCC3)cc1`, the inhibition was 57% in [1] and 51% in [3]. The Activity is 50% in [2] and 41% in [4].
The like results for `O=C(NCc1nnc[nH]1)c1ccc(-c2nc3ccc4[nH]ncc4c3c3c2CCCC3)cc1` were, in that order, 57%, 49%, 48% and 52%.
On to `Cn1ccnc1CNC(=O)c1ccc(-c2nc3ccc4[nH]ncc4c3c3c2CCCC3)cc1`, for which the inhibition in experiment [1] stood at 26%; in experiment [3], 14%. The Activity in [2] is 21%; in experiment [4], 25%.
Take `O=C(NCCc1ncc[nH]1)c1ccc(-c2nc3ccc4[nH]ncc4c3c3c2CCCC3)cc1`: the inhibition was 78% in experiment [1] and 71% in experiment [3]. The Activity in experiment [2] is 73%; in experiment [4] it was 69%.
Consider `O=C(NCc1ncc[nH]1)c1ccc(-c2nc3ccc4[nH]ncc4c3c3c2CCCC3)cc1F`, for which the figures for the inhibition in experiment [1] and in [3] were 76% and 85%, respectively. In addition, the Activity in experiment [2] was found to be 80%; in experiment [4] it was 82%.
For `O=C1c2c(O)ccc(O)c2C(=O)c2c(NCCNCCO)ccc(NCCNCCO)c21`, the result in experiment [8] was Active.
As to `FC(F)(F)c1n[nH]cc1-c1nc2ccc3[nH]ncc3c2c2c1CCCC2`, the values for the inhibition in [1] and in [3] were 39% and 81%, respectively. Further, the Activity in experiment [2] was 90%; in [4] it was 92%.

The values above are taken from ChEMBL document CHEMBL5356937, “Dual FLT3/haspin kinase inhibitor based on 3H-pyrazolo[4,3-f]quinoline scaffold with activities against acute myeloid leukemia” (RSC Med Chem, 2023).
